Results: ChEMBL document CHEMBL2203081 (Bioorg Med Chem Lett, 2012)
Activity calls are given as the source filed them. The rule behind the calls is not given here.

Experiments:
[1] = biological target: SRSF protein kinase 1 (Homo sapiens) (UniProt Q96SB4); assay: Inhibition of SRPK1 assessed as residual activity at 10 uM relative to control
[2] = biological target: Serine/threonine-protein kinase MRCK beta (Homo sapiens) (UniProt Q9Y5S2); assay: Inhibition of MRCKB assessed as residual activity at 10 uM relative to control
[3] = biological target: Homeodomain-interacting protein kinase 4 (Homo sapiens) (UniProt Q8NE63); assay: Inhibition of HIPK4 assessed as residual activity at 10 uM relative to control
[4] = biological target: Casein kinase I isoform alpha-like (Homo sapiens) (UniProt Q8N752); assay: Inhibition of CSNK1A1L assessed as residual activity at 10 uM relative to control
Method in brief: (§1)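 Competition kinase-binding assay (KINOMEscan) across a non-redundant panel of 329 kinases beyond the radiometric panel; residual binding expressed relative to control.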

[5] = biological target: Dual specificity protein kinase CLK4 (Homo sapiens) (UniProt Q9HAZ1); assay: Inhibition of CLK4 assessed as residual activity at 10 uM relative to control; method in brief: as §1
[6] = biological target: Citron Rho-interacting kinase (Homo sapiens) (UniProt O14578); assay: Inhibition of CIT assessed as residual activity at 10 uM relative to control
[7] = biological target: Tyrosine-protein kinase Yes (Homo sapiens) (UniProt P07947); assay: Inhibition of YES1 assessed as residual activity at 1 uM
[8] = biological target: Protein-tyrosine kinase 6 (Homo sapiens) (UniProt Q13882); assay: Inhibition of BRK assessed as residual activity at 1 uM
Method in brief: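 Radioactivity-based enzymatic assay against a panel of 131 kinases (Dundee profiling). Activity remaining was measured with compound present at the stated concentration.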

[9] = biological target: Mitogen-activated protein kinase 14 (Homo sapiens) (UniProt Q16539); assay: Inhibition of p38a MAPK assessed as residual activity at 1 uM
[10] = biological target: Serine/threonine-protein kinase 35 (Homo sapiens) (UniProt Q8TDR2); assay: Inhibition of STK35 assessed as residual activity at 10 uM relative to control
[11] = biological target: Death-associated protein kinase 2 (Homo sapiens) (UniProt Q9UIK4); assay: Inhibition of DAPK2 assessed as residual activity at 10 uM relative to control; method in brief: as §1
[12] = biological target: Dual specificity tyrosine-phosphorylation-regulated kinase 3 (Homo sapiens) (UniProt O43781); assay: Inhibition of DYRK3 assessed as residual activity at 1 uM
Method in brief: (§2)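 Standard radioactivity-based enzymatic kinase assays on a 131-kinase panel run by the Dundee profiling service; residual kinase activity recorded.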

[13] = biological target: Serine/threonine-protein kinase tousled-like 1 (Homo sapiens) (UniProt Q9UKI8); assay: Inhibition of TLK1 assessed as residual activity at 10 uM relative to control
[14] = biological target: Interleukin-1 receptor-associated kinase 4 (Homo sapiens) (UniProt Q9NWZ3); assay: Inhibition of IRAK4 assessed as residual activity at 10 uM relative to control
[15] = test system: Mast/stem cell growth factor receptor Kit (Homo sapiens), P10721 [L576P]; assay: Inhibition of KIT L576P mutant assessed as residual activity at 10 uM relative to control
[16] = biological target: NT-3 growth factor receptor (Homo sapiens) (UniProt Q16288); assay: Inhibition of TRKC assessed as residual activity at 10 uM relative to control
[17] = Inhibition of AMPK assessed as residual activity at 10 uM
[18] = biological target: Serine/threonine-protein kinase 3 (Homo sapiens) (UniProt Q13188); assay: Inhibition of MST2 assessed as residual activity at 1 uM
[19] = biological target: Leucine-rich repeat serine/threonine-protein kinase 2 (Homo sapiens) (UniProt Q5S007); settings: HEK293, 0.3 to 1 uM
[20] = biological target: Tyrosine-protein kinase CSK (Homo sapiens) (UniProt P41240); assay: Inhibition of CSK assessed as residual activity at 10 uM; method in brief: as §2
[21] = biological target: Leukocyte tyrosine kinase receptor (Homo sapiens) (UniProt P29376); assay: Inhibition of LTK assessed as residual activity at 10 uM relative to control
[22] = biological target: Casein kinase I isoform alpha (Homo sapiens) (UniProt P48729); assay: Inhibition of CSNK1A1 assessed as residual activity at 10 uM relative to control; method in brief: as §1
[23] = biological target: Serine/threonine-protein kinase WNK1 (Homo sapiens) (UniProt Q9H4A3); assay: Inhibition of WNK1 assessed as residual activity at 10 uM
[24] = biological target: Insulin receptor (Homo sapiens) (UniProt P06213); assay: Inhibition of INSR assessed as residual activity at 10 uM relative to control
[25] = biological target: Serine/threonine-protein kinase DCLK1 (Homo sapiens) (UniProt O15075); assay: Inhibition of DCAMKL1 assessed as residual activity at 10 uM relative to control; method in brief: as §1
[26] = biological target: T1, Serine/threonine-protein kinase D1 (Homo sapiens) (UniProt Q15139); assay: Inhibition of PKD1 assessed as residual activity at 10 uM
T1 sequence (whole entry): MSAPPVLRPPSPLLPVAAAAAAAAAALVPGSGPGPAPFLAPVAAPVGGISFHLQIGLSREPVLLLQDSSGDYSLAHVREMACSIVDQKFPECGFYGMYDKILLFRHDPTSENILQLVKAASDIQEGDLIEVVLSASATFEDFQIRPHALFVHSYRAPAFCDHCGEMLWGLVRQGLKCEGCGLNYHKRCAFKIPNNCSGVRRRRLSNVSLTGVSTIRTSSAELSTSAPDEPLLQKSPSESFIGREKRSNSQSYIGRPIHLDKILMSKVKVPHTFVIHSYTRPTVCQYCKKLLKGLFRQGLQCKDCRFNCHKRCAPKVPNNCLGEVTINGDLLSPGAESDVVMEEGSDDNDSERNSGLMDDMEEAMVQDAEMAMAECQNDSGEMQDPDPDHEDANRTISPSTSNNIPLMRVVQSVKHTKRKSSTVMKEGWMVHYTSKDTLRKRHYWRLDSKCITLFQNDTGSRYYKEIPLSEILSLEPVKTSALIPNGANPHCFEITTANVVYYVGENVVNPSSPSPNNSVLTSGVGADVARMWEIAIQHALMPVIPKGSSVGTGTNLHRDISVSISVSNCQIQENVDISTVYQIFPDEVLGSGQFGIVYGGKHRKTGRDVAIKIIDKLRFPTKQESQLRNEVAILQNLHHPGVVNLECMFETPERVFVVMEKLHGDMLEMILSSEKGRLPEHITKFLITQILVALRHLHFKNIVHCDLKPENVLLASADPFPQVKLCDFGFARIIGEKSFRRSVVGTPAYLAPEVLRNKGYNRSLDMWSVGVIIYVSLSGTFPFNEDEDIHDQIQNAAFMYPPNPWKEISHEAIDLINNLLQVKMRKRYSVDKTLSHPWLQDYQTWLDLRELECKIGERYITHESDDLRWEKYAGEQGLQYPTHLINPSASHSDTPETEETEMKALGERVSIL

[27] = biological target: Myosin light chain kinase family member 4 (Homo sapiens) (UniProt Q86YV6); assay: Inhibition of MYLK4 assessed as residual activity at 10 uM relative to control
Chain of Myosin light chain kinase family member 4 (Homo sapiens) (Q86YV6 whole entry): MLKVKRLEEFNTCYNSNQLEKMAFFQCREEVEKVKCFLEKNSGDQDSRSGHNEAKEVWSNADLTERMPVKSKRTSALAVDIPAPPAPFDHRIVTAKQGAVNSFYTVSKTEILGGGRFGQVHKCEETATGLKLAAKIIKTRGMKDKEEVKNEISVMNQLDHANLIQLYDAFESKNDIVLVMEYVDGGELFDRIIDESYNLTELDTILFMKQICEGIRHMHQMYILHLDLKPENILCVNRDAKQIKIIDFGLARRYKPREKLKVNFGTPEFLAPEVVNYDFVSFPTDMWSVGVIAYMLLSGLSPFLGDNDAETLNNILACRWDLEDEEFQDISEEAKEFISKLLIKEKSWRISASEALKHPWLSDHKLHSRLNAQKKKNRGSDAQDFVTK

Chain of Leukocyte tyrosine kinase receptor (Homo sapiens) (P29376 whole entry, canonical isoform): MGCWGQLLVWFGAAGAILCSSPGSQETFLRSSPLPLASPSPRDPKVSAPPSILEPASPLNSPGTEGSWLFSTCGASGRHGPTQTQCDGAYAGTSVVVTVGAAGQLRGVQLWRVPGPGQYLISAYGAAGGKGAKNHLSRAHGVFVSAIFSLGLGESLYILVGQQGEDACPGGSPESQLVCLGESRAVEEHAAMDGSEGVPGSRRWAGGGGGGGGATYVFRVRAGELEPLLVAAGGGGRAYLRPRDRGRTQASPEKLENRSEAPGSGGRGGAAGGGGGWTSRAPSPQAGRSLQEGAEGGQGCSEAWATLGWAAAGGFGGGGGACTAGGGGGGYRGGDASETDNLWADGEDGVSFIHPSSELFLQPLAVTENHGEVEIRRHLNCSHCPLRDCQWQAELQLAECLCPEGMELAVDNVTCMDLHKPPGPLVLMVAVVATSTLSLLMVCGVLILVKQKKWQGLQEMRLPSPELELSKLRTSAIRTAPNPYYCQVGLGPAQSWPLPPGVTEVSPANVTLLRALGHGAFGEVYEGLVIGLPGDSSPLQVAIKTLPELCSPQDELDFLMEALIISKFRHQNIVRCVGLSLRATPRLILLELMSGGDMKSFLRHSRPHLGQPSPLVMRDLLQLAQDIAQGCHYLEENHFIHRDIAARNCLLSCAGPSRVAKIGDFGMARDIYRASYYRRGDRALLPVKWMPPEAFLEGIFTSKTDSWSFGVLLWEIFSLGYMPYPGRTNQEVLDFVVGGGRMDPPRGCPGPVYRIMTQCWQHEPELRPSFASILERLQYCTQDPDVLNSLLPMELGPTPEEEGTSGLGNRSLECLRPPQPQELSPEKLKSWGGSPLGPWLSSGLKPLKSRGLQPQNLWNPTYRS
Chain of Tyrosine-protein kinase CSK (Homo sapiens) (P41240 2-450 limits assumed): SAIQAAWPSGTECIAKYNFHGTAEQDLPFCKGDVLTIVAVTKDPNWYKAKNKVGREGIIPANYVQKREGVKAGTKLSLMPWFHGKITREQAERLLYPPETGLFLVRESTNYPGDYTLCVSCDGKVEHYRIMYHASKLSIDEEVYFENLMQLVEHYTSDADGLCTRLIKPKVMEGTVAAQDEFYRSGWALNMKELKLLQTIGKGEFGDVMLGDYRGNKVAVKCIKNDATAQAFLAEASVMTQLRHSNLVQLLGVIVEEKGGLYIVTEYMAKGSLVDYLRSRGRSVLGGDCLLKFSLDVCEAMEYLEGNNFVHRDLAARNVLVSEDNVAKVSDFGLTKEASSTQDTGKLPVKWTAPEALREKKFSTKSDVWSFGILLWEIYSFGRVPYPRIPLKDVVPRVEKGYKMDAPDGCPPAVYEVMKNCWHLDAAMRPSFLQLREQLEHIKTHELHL
Chain of Casein kinase I isoform alpha (Homo sapiens) (P48729 2-337 limits assumed): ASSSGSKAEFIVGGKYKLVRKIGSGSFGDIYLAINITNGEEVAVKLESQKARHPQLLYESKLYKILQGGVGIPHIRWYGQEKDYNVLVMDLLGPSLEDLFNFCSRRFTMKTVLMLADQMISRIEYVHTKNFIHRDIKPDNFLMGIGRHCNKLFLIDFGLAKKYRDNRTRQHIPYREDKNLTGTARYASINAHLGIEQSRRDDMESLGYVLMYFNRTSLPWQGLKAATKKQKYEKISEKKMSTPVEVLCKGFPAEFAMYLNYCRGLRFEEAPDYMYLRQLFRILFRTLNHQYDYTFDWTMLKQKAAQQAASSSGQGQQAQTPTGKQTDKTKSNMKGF
Chain of Serine/threonine-protein kinase 35 (Homo sapiens) (Q8TDR2 whole entry): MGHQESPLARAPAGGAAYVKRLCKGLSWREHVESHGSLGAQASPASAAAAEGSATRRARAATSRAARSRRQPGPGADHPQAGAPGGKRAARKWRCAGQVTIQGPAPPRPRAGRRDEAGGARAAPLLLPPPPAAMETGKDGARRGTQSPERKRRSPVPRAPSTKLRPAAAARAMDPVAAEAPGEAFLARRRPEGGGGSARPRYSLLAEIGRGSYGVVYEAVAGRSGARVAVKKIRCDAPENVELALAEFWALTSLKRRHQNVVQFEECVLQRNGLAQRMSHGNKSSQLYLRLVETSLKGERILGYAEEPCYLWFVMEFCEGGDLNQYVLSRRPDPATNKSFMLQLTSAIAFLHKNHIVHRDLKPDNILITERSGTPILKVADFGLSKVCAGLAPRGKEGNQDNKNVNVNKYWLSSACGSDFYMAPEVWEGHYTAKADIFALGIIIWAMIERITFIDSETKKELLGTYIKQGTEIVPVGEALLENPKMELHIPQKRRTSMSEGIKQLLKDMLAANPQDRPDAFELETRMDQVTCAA
Chain of SRSF protein kinase 1 (Homo sapiens) (Q96SB4 whole entry): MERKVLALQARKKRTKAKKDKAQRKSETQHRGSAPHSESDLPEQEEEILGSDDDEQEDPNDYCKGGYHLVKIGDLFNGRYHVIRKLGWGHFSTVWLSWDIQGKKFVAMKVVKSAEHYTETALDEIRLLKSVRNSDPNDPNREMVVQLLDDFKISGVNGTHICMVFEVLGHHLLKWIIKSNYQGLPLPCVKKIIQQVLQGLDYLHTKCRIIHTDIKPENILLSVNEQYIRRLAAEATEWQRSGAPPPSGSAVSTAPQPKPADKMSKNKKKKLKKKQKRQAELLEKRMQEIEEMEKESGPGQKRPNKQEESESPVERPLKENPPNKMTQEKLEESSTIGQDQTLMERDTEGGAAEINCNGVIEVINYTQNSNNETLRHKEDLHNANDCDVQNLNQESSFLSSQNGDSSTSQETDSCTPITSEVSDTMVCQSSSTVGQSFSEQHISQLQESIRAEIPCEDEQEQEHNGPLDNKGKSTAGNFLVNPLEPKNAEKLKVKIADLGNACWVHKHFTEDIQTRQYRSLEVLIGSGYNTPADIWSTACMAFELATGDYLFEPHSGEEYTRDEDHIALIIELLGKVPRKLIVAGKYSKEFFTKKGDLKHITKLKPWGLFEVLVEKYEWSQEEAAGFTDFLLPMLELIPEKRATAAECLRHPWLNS
Chain of Dual specificity protein kinase CLK4 (Homo sapiens) (Q9HAZ1 whole entry, looked up): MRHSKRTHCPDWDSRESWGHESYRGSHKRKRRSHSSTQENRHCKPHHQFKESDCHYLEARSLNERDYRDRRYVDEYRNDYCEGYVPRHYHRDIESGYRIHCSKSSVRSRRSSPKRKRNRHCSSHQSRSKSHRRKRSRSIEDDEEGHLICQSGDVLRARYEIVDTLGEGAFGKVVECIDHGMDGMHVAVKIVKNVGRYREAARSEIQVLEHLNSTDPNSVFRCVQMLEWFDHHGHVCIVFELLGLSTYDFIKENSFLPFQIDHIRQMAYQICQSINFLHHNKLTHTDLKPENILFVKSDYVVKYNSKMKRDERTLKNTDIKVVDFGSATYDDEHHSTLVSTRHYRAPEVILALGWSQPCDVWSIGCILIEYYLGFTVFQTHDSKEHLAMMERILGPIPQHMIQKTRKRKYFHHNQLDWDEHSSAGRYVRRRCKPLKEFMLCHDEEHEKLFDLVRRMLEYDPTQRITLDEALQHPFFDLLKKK
Chain of Serine/threonine-protein kinase tousled-like 1 (Homo sapiens) (Q9UKI8 whole entry): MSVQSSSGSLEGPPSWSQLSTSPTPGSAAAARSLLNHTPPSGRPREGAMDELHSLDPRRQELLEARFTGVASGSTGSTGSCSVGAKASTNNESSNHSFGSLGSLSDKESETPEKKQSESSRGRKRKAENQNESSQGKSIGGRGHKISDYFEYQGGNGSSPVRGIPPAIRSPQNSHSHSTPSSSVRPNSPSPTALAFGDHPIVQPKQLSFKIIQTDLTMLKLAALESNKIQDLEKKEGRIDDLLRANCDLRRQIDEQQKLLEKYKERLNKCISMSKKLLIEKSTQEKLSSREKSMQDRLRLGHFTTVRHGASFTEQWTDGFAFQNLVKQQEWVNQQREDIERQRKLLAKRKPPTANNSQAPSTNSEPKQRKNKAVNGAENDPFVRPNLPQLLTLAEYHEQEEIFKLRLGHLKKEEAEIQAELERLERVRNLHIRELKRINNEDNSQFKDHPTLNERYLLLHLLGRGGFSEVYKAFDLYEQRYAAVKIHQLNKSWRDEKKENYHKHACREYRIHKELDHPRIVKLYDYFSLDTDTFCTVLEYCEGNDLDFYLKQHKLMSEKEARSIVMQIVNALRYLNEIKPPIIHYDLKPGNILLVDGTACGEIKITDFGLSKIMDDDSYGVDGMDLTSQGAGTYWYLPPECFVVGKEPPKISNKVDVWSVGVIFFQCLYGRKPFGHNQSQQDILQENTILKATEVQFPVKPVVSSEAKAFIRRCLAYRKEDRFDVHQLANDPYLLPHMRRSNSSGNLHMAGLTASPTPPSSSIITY
Chain of Protein-tyrosine kinase 6 (Homo sapiens) (Q13882 whole entry, looked up): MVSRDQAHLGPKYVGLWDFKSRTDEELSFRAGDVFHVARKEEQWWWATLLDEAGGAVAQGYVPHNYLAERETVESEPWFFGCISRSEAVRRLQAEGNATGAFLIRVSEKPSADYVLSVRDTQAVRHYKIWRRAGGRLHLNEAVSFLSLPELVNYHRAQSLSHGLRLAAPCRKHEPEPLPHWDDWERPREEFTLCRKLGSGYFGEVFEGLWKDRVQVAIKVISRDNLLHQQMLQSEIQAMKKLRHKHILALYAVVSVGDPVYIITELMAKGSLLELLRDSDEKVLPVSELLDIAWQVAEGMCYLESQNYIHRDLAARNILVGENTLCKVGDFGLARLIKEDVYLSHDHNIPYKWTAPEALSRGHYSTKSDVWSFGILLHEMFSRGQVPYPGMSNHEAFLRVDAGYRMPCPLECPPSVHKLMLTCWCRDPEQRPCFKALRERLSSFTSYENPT

O=C(Nc1cccnc1)c1cc(-c2ccnc(F)c2)ccc1OCc1ccccc1
Activity [1]: 79%
Activity [2]: 59%
Activity [3]: 80%
Activity [4]: 40%
Activity [5]: 46%
Activity [6]: 48%
Activity [7]: 120%
Activity [8]: 103%
Activity [9]: 101%
Activity [10]: 44%
Activity [11]: 69%
Activity [12]: 101%
Activity [13]: 66%
Activity [14]: 58%
Activity [15]: 52%
Activity [16]: 62%
Activity [17]: 90%
Activity [18]: 103%
inhibition [19]: Active
Activity [20]: 114%
Activity [21]: 21%
Activity [22]: 60%
Activity [23]: 106%
Activity [24]: 44%
Activity [25]: 57%
Activity [26]: 76%
Activity [27]: 80%
